Measurements reported in ChEMBL document CHEMBL3108700, “Designing anti-inflammatory drugs from parasitic worms: a synthetic small molecule analogue of the Acanthocheilonema viteae product ES-62 prevents development of collagen-induced arthritis” (J Med Chem, 2013).
Calls of active or inactive are those of the source. Unless noted, no cut-off for these calls is given here.

How the values were obtained:
[1] = molecular target: T1, Toll-like receptor 4 (Mus musculus) (UniProt Q9QUK6); assay: Inhibition of TLR4 in C57BL/6 mouse BMDC assessed as reduction of LPS-induced IL-6 production at 5 ug/mL preincubated for 2 hrs prior to LPS challenge measured after 24 hrs by ELISA
T1 sequence (whole entry): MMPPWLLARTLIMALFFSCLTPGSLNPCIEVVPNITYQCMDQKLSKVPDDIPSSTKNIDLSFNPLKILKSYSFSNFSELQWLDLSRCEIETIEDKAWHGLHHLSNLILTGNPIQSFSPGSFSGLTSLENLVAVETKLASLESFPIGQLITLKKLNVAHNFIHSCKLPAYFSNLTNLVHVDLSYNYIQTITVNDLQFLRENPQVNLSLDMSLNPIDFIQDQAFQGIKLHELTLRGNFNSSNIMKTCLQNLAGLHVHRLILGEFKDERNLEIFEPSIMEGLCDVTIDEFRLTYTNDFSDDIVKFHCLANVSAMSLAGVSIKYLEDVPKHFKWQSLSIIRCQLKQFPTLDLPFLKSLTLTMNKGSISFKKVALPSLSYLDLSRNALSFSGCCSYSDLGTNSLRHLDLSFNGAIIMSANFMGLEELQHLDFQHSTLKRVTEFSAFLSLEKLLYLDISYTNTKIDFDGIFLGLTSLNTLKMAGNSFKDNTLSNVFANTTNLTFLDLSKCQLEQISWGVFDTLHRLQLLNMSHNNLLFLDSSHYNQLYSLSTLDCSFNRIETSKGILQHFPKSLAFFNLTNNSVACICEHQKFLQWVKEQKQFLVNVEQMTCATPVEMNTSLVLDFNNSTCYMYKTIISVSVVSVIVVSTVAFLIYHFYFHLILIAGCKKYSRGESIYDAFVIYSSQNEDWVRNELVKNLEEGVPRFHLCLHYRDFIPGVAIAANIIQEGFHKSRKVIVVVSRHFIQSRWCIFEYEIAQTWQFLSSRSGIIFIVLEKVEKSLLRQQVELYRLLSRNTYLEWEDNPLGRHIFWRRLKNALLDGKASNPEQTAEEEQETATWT
Procedure, shortened: (§1)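 C57BL/6 bone marrow DCs were generated in complete RPMI with 10 ng/mL GM-CSF. They were preincubated ± compound at 5 μg/mL for 2 h, then stimulated with LPS for 24 h. TNF-α, IL-6 and IL-23 in conditioned medium were measured by ELISA. Values are means of triplicates ± SEM pooled from 4 experiments.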

[2] = molecular target: T2, Toll-like receptor 9 (Mus musculus) (UniProt Q9EQU3); assay: Inhibition of TLR9 in BALB/c mouse BMDM assessed as downregulation of CpG-stimulated IL-12p40 level at 5 ug/ml preincubated for 18 hrs followed by CpG challenge measured after 24 hrs by ELISA relative to control
T2 sequence (whole entry): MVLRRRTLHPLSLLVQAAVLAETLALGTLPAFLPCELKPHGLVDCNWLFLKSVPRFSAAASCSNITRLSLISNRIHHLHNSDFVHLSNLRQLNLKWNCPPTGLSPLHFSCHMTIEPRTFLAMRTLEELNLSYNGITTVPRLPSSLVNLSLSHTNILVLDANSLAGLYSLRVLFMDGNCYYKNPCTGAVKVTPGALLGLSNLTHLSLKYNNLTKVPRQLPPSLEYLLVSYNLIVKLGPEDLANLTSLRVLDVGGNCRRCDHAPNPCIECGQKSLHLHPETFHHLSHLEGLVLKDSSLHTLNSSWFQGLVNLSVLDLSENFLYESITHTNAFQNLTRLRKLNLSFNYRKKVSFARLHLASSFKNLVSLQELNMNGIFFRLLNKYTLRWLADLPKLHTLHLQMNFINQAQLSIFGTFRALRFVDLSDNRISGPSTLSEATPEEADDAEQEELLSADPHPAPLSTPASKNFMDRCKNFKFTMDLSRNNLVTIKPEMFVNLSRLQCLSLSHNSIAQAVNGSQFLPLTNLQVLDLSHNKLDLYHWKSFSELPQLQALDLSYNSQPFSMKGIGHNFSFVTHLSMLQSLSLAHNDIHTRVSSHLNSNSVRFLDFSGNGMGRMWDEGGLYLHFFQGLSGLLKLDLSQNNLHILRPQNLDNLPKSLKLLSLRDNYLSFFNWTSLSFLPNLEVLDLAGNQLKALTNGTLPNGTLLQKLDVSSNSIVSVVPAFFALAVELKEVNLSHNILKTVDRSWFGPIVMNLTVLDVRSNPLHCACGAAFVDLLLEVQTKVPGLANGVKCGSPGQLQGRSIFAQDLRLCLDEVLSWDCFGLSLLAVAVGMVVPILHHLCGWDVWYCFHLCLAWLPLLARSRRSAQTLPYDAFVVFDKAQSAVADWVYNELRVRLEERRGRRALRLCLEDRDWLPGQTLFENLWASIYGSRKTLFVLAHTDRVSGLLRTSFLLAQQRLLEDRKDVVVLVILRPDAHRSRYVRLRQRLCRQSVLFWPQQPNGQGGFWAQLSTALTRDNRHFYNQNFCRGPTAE
Procedure, shortened: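 BALB/c male bone marrow macrophages were differentiated 7 days with L929 supernatant (≥99% CD11b+/F4/80+). Cells were plated at 2 × 10^5/well in triplicate, rested overnight, and given compounds at 5 μg/mL for 18 h. They were then stimulated with 100 ng/mL S. minnesota LPS, 10 ng/mL Pam3CSK4 (BLP) or 0.01 μM CpG for 24 h. Supernatant IL-12p40 and IL-6 were measured by ELISA (sensitivity 16 pg/mL).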

[3] = system: Mus musculus; assay: Antiinflammatory activity in DBA/1 mouse collagen-induced arthritis model assessed as reduction in number of PMA/ionomycin-stimulated CD4+ T cells expressing IL-17 at 50 ug/kg, sc administered 2 days prior to collagen challenge continued till day 21 post collagen challenge by flow cytometric analysis relative to control; assay type: functional, organism-based; conditions: T-cell
Procedure, shortened: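 CIA mice given test agent (1 μg/dose) or PBS subcutaneously on days −2, 0 and 21. Draining lymph node cells (10^6/mL) in complete RPMI were stimulated ± 50 ng/mL PMA plus 500 ng/mL ionomycin, with 10 μg/mL brefeldin A for 5 h at 37 °C. Cells were surface-stained for CD4, CD8 and γδ, fixed and permeabilized, then stained for intracellular IFNγ and IL-17A. Gating used isotype controls. Cell numbers per individual mouse; naive n = 7, treated groups n = 13.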

[4] = molecular target: T1, Toll-like receptor 4 (Mus musculus); assay: Inhibition of TLR4 in BALB/c mouse BMDM assessed as reduction of LPS-stimulated IL-6 production at 0.2 ug/ml preincubated for 18 hrs followed by LPS challenge measured after 24 hrs by ELISA
[5] = molecular target: T1, Toll-like receptor 4 (Mus musculus); assay: Inhibition of TLR4 in C57BL/6 mouse BMDC assessed as reduction of LPS-induced IL-23 production at 5 ug/mL preincubated for 2 hrs prior to LPS challenge measured after 24 hrs by ELISA; procedure, shortened: as §1
[6] = system: Mus musculus; assay: Antiinflammatory activity in DBA/1 mouse collagen-induced arthritis model assessed as reduction in serum level of IL-17 at 50 ug/kg, sc administered 2 days prior to collagen challenge continued till day 21 post collagen challenge by ELISA; assay type: functional, organism-based
Procedure, shortened: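 Serum IL-17 was measured by ELISA in CIA mice dosed subcutaneously (1 μg/dose or PBS) on days −2, 0 and 21. Values are the mean of triplicate analyses per individual mouse (PBS n = 12, treated n = 13).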

inhibition [1]: Active
inhibition [2]: Active
inhibition [4]: inactive
inhibition [5]: Active
Compound: CN(C)CCS(=O)(=O)Cc1ccc(Br)cc1
Activity [3]: Active
Activity [6]: inactive
